Assay results as given in ChEMBL document CHEMBL1124845, “Synthesis and antiviral activity of some 7-[(2-hydroxyethoxy)methyl]pyrazolo[3,4-d]pyrimidine analogues of sangivamycin and toyocamycin” (J Med Chem, 1990).

Experiments:
[1] = (§1) Tested for cytotoxic activity against monkey kidney cells(BSC-1) cells.; format: functional, cell-based; settings: Cercopithecidae
Method in brief: (§2)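 Cytotoxicity was scored visually on uninfected HFF or BSC-1 cells within the plaque-reduction plates. Drug-induced cytopathology was graded 0 to 4+ at 35- and 60-fold magnification on the day of staining for plaque enumeration.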

Human alphaherpesvirus 1 = test: Tested for antiviral activity against herpes simplex virus-1(HSV-1) by means of plaque reduction assay.; format: functional, organism-based
Method in brief: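 Monolayer BSC-1 cells (MEM with Earle's salts, 10% FBS) infected with about 100 PFU HSV-1 strain S-148 in 0.2 mL inoculum. Compounds were dissolved in the overlay medium and plaques counted. IC50 was taken from a linear regression of percent inhibition against log concentration. An acyclovir or ganciclovir positive control was run in every assay, and sets deviating >1.5 SD were rejected.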

HFF = test: Tested for cytotoxic activity against human foreskin fibroblasts (HFF) cells.; format: functional, cell-based; method in brief: as §2
Human betaherpesvirus 5 = test: Tested for antiviral activity against human cytomegalovirus (HCMV) by means of plaque reduction assay.; format: functional, organism-based
Method in brief: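 HFF monolayers (MEM(E), 10% FBS) were inoculated with about 50 PFU of a plaque-purified Towne strain HCMV isolate in 0.2 mL. Test compounds were included in the overlay medium and plaques counted. IC50 came from a linear regression of percent inhibition versus log concentration. Positive controls ran in all assays, with sets rejected if the control deviated >1.5 SD.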

[2] = Tested for cytotoxic activity against human neoplastic cell line(KB cells).; format: functional, cell-based
Method in brief: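 KB cells were grown in MEM with Hank salts and 5% FBS. Inhibition of radioactive precursor incorporation into DNA, RNA and protein was measured. IC50s were obtained by regression of percent inhibition against log concentration, and the three values were averaged.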

BSC-1 = test: as §1; format: functional, cell-based, Cercopithecidae; settings: Chlorocebus aethiops; method in brief: as §2

COC(=N)c1nn(COCCO)c2ncnc(N)c12
IC50 [1]: > 100 µM | IC50 (Human alphaherpesvirus 1): > 100 µM | IC50 (HFF): > 100 µM | IC50 (Human betaherpesvirus 5): > 100 µM

NC(=S)c1nn(COCCO)c2ncnc(N)c12
IC50 [1]: 100 µM | IC50 [2]: 24 µM | IC50 (Human alphaherpesvirus 1): 9 µM | IC50 (HFF): 55 µM | IC50 (Human betaherpesvirus 5): 2.5 µM

CC(=O)OCCOCn1nc(C#N)c2c(N)ncnc21
IC50 [1]: > 100 µM | IC50 [2]: 54 µM | IC50 (Human alphaherpesvirus 1): > 100 µM | IC50 (HFF): > 100 µM | IC50 (Human betaherpesvirus 5): > 100 µM

N#Cc1nn(COCCO)c2ncnc(N)c12
IC50 [1]: > 100 µM | IC50 (Human alphaherpesvirus 1): > 100 µM | IC50 (HFF): > 100 µM | IC50 (Human betaherpesvirus 5): > 100 µM

NC(=O)c1nn(COCCO)c2ncnc(N)c12
IC50 [1]: > 100 µM | IC50 [2]: > 100 µM | IC50 (Human alphaherpesvirus 1): > 100 µM | IC50 (HFF): > 100 µM | IC50 (Human betaherpesvirus 5): > 100 µM

N#Cc1nnc2nc[nH]c(N)c1-2
IC50 (Human alphaherpesvirus 1): 16 µM | IC50 (BSC-1): > 100 µM | IC50 (HFF): > 100 µM | IC50 (Human betaherpesvirus 5): 68 µM

Nc1nc2c(ncn2COCCO)c(=O)[nH]1 [ACYCLOVIR]
IC50 [1]: > 100 µM | IC50 [2]: > 100 µM | IC50 (HFF): > 100 µM

Nc1nc2c(ncn2COC(CO)CO)c(=O)[nH]1 [GANCICLOVIR]
IC50 [1]: > 100 µM | IC50 [2]: 1000 µM | IC50 (HFF): > 100 µM
